{"source": "paper PMC11316633", "about": "(European journal of medicinal chemistry, 2024)", "key": {"[1]": {"molecular_target": "CDK7/Cyclin H/MNAT1 (Homo sapiens, UniProt P50613)", "sequence (P50613 whole entry)": "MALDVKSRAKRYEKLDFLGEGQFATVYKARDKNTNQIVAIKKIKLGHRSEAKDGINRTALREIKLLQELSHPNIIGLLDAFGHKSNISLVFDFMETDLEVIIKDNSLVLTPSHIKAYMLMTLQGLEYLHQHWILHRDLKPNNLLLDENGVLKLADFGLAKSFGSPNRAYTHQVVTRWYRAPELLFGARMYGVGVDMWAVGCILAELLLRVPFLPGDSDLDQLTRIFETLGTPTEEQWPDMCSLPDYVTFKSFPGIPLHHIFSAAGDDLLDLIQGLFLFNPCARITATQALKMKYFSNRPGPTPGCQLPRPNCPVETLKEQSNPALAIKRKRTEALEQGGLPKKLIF", "sequence (P51946 whole entry partner)": "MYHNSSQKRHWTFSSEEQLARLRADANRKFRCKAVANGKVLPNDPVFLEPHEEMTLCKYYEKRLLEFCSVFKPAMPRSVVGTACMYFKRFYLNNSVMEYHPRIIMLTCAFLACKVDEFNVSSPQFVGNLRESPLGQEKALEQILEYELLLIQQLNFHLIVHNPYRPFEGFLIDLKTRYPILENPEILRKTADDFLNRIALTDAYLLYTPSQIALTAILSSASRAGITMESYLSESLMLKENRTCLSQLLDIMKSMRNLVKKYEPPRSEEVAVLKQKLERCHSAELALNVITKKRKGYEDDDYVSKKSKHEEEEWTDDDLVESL", "sequence (P51948 whole entry partner)": "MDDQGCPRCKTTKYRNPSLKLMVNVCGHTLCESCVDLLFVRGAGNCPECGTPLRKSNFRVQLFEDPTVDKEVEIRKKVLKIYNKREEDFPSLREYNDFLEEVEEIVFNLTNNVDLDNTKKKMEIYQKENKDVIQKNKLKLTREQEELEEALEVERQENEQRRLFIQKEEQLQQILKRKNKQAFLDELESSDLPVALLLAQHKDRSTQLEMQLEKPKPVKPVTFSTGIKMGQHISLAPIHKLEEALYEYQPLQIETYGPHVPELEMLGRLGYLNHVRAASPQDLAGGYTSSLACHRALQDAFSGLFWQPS", "assay": "Adapta Eu kinase assay", "assay_type": "biochemical", "summary_of_the_method": "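CDK7/Cyclin H/MNAT1 complex tested by an outside contract service in Adapta Eu format, with ATP at its Km concentration.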"}, "[2]": {"molecular_target": "T1, CDK7 (Homo sapiens, UniProt P50613)", "T1 sequence (P50613 2-346 limits assumed)": "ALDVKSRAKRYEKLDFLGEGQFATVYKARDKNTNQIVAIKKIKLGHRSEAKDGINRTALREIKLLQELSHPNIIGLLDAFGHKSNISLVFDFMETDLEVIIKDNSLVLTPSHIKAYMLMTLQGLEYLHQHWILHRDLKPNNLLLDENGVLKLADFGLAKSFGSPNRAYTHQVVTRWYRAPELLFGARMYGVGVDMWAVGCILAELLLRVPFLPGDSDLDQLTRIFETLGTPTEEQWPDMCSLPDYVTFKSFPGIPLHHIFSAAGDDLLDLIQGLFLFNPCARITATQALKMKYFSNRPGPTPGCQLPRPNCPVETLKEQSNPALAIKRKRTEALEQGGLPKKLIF", "T1 sequence (P51946 whole entry partner)": "as the sequence (P51946 whole entry partner) above", "T1 sequence (P51948 whole entry partner)": "as the sequence (P51948 whole entry partner) above", "assay": "Immunoblot analysis of CDK7 degradation in Jurkat cells", "assay_type": "cell-based", "summary_of_the_method": "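Jurkat cells received test compound at 0.1 or 1 μM for 16 h, 0.1 μM for 0.5–24 h, or a concentration series for 6 h. Other arms were pretreated 2 h with MG132, MLN-4924, parent CDK7 inhibitor or VHL ligand, or used VHL-knockout Jurkat (6 h). Blots: RIPA lysis, 4–20% SDS-PAGE, nitrocellulose, anti-CDK7 1:1000, β-actin 1:5000, IRDye secondaries. Mean ± SEM of three biological replicates.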"}, "[3]": {"system": "Jurkat cells", "assay": "CellTiter-Glo proliferation assay, Jurkat", "assay_type": "cell-based, human", "details": "72h", "summary_of_the_method": "(§1)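 Cells were grown in RPMI 1640 with 10% heat-inactivated FBS and penicillin/streptomycin at 37 °C and 5% CO2, and tested mycoplasma-negative. They were seeded at 10^4/ml and treated in triplicate. Compounds were dispensed by robot from 10 mM or 1 mM stocks, with DMSO equalised across wells. A non-degrading analogue and the parent inhibitor served as controls. After 72 h, CellTiter-Glo was added for 10–15 min at room temperature and luminescence was read.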"}, "[4]": {"system": "SUDHL5 cells", "assay": "CellTiter-Glo proliferation assay, SUDHL5", "assay_type": "cell-based", "details": "SUDHL5, 72h", "summary_of_the_method": "as §1"}, "[5]": {"system": "Molt4 cells", "assay": "CellTiter-Glo proliferation assay, Molt4", "assay_type": "cell-based", "details": "Molt4, 72h", "summary_of_the_method": "as §1"}, "[6]": {"system": "A549 cells", "assay": "CellTiter-Glo proliferation assay, A549", "assay_type": "cell-based", "details": "A549, 72h", "summary_of_the_method": "as §1"}, "[7]": {"system": "OVCAR3 cells", "assay": "CellTiter-Glo proliferation assay, OVCAR3", "assay_type": "cell-based", "details": "OVCAR3, 72h", "summary_of_the_method": "as §1"}, "[8]": {"molecular_target": "T1, CDK7", "assay": "Immunoblot analysis of CDK7 degradation in different cell lines", "assay_type": "cell-based", "details": "6 h", "summary_of_the_method": "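Cell lines grown in RPMI 1640/10% FBS were exposed to test compound for 6 h. Lysis was in ice-cold RIPA (pH 7.4) with protease/phosphatase inhibitors, with BCA-equalised loading. Proteins were run on 4–20% SDS-PAGE and transferred to nitrocellulose. Blots were probed overnight at 4 °C with anti-CDK7 1:1000 and β-actin 1:5000, then with IRDye secondaries for 1 h at room temperature, and scanned by infrared imaging.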"}, "[9]": {"system": "CDK1, 2, 4, 5, 6, 8 and 9", "assay": "Western blotting analysis of other CDKs in Jurkat cells", "assay_type": "cell-based, human", "details": "0.1 to 0.5 μM, 6 hours", "summary_of_the_method": "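Jurkat cells were exposed to test compound at 0.1–0.5 μM for 6 h. Lysis was in ice-cold RIPA (pH 7.4) with protease and phosphatase inhibitors, with BCA protein quantitation. Samples were boiled 10 min at 95 °C, run on 4–20% SDS-PAGE, and transferred to nitrocellulose. Primary antibodies were applied overnight at 4 °C, then IRDye secondaries for 1 h at room temperature, with infrared detection.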"}, "[10]": {"system": "OVCAR3 cells proteome", "assay": "Multiplexed quantitative mass-spectrometry-based proteomics in OVCAR3 cells", "assay_type": "cell-based, human", "details": "OVCAR3, 0.1 μM, 6 h", "summary_of_the_method": "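OVCAR3 cells in triplicate plates adhered 24 h, then received 0.1 μM test compound or DMSO for 6 h. Lysis was in 2% SDS buffer, followed by 5 mM DTT (37 °C, 1 h) and 15 mM iodoacetamide. Lys-C then trypsin (each 1:75) digested the samples. 150 μg per sample was TMT18-labelled, fractionated at pH 8, and quantified by SPS-MS3 on an Orbitrap. Target-decoy SEQUEST search; peptides with TMT sum >200 and isolation specificity >0.7 kept.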"}, "[11]": {"system": "MAT1", "assay": "Western blotting analysis of MAT1 in OVCAR3 and Jurkat cells", "assay_type": "cell-based", "details": "Western blot, 6 h", "summary_of_the_method": "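OVCAR3 and Jurkat cells were exposed to test compound for 6 h. RIPA lysates were BCA-equalised, resolved on 4–20% SDS-PAGE, and transferred to nitrocellulose. Blots were probed overnight at 4 °C for MAT1, Cyclin H and CDK7 (each 1:1000) plus β-actin (1:5000), then with IRDye secondaries for 1 h at room temperature, and imaged by infrared scanning.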"}, "[12]": {"system": "LONRF2", "assay": "Western blot of LONRF2", "assay_type": "cell-based", "details": "0.1 to 5 μM", "summary_of_the_method": "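Immunoblot with anti-LONRF2 1:1000 overnight at 4 °C and β-actin 1:5000 as loading control. RIPA lysates with protease/phosphatase inhibitors were BCA-equalised, run on 4–20% SDS-PAGE, and transferred to nitrocellulose. IRDye secondaries were applied for 1 h at room temperature, followed by infrared scanning.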"}, "[13]": {"assay": "Mouse pharmacokinetic study", "assay_type": "in vivo, mice"}, "[14]": {"assay": "Tolerability during mouse PK study", "assay_type": "in vivo", "details": "mice"}, "[15]": {"details": "Jurkat cells, 0.1 μM or 1 μM, 16 h, Western blot"}}, "data": [{"smiles": "Cc1ncsc1-c1ccc([C@H](C)NC(=O)[C@@H]2C[C@H](O)CN2C(=O)[C@@H](NC(=O)CCCC#Cc2ccc(C(=O)Nc3n[nH]c4c3CN(C(=O)N[C@H](CN(C)C)c3ccccc3)C4(C)C)cc2)C(C)(C)C)cc1", "note": "[Compound 17-Neg, N-((S)-2-(dimethylamino)-1-phenylethyl)-3-(4-(6-(((S)-1-((2S,4S)-4-hydroxy-2-(((S)-1-(4-(4-methylthiazol-5-yl)phenyl)ethyl)carbamoyl)pyrrolidin-1-yl)-3,3-dimethyl-1-oxobutan-2-yl)amino)-6-oxohex-1-yn-1-yl)benzamido)-6,6-dimethyl-4,6-dihydropyrrolo[3,4-c]pyrazole-5(1H)-carboxamide]", "values": [{"measurement": "IC50", "setting": "[1]", "result": 21.1, "unit": "nM"}, {"measurement": "level of CDK7 protein", "setting": "[2]; Jurkat cells, 6 h, negative control", "result": "fails to reduce the level of CDK7 protein"}, {"measurement": "anti-proliferative effect (in words)", "setting": "[3]", "result": "much weaker anti-proliferative effect"}, {"measurement": "antiproliferative effect (in words)", "setting": "[4]", "result": "much weaker antiproliferative effect"}, {"measurement": "antiproliferative effect (in words)", "setting": "[5]", "result": "much weaker antiproliferative effect"}, {"measurement": "antiproliferative effect (in words)", "setting": "[6]", "result": "much weaker antiproliferative effect"}, {"measurement": "antiproliferative effect (in words)", "setting": "[7]", "result": "much weaker antiproliferative effect"}]}, {"smiles": "Cc1ncsc1-c1ccc([C@H](C)NC(=O)[C@@H]2C[C@@H](O)CN2C(=O)[C@@H](NC(=O)CCCC#Cc2ccc(C(=O)Nc3n[nH]c4c3CN(C(=O)N[C@H](CN(C)C)c3ccccc3)C4(C)C)cc2)C(C)(C)C)cc1", "note": "[Compound 17, N-((S)-2-(dimethylamino)-1-phenylethyl)-3-(4-(6-(((S)-1-((2S,4R)-4-hydroxy-2-(((S)-1-(4-(4-methylthiazol-5-yl)phenyl)ethyl)carbamoyl)pyrrolidin-1-yl)-3,3-dimethyl-1-oxobutan-2-yl)amino)-6-oxohex-1-yn-1-yl)benzamido)-6,6-dimethyl-4,6-dihydropyrrolo[3,4-c]pyrazole-5(1H)-carboxamide]", "values": [{"measurement": "CDK7 degradation (in words)", "setting": "[2]; [15]", "result": "most effective degrader for CDK7"}, {"measurement": "reduction in CDK7 protein", "setting": "[2]; [15]", "result": "up to 95%"}, {"measurement": "time at which degradation of CDK7 was observable", "setting": "[2]; Jurkat cells, 0.1 μM, time course up to 24 hours", "result": "≤ 0.5", "unit": "h"}, {"measurement": "CDK7 degradation after pretreatment with MG132 or MLN-4924", "setting": "[2]; Jurkat cells, 2 h pretreatment, then 17 for 6 h", "result": "rescued CDK7 degradation"}, {"measurement": "hook effect", "setting": "[2]; Jurkat cells, 6 h, up to 5 μM", "result": "no hook effect was observed"}, {"measurement": "CDK7 degradation, concentration dependence", "setting": "[2]; Jurkat cells, different concentrations, 6 h", "result": "efficiently induced CDK7 degradation in a dose-dependent manner"}, {"measurement": "CDK7 degradation in cells lacking VHL", "setting": "[2]; VHL-knockout Jurkat cells vs wild-type, 6 h", "result": "completely abrogated"}, {"measurement": "CDK7 degradation", "setting": "[8]; A549 lung adenocarcinoma cell line", "result": "Robust degradation"}, {"measurement": "CDK7 degradation", "setting": "[8]; Molt4 T lymphoblast cell line", "result": "Robust degradation"}, {"measurement": "CDK7 degradation", "setting": "[8]; OVCAR3 ovarian adenocarcinoma cell line", "result": "Robust degradation"}, {"measurement": "CDK7 degradation", "setting": "[8]; SUDHL5 B-cell lymphoma cell line", "result": "Robust degradation"}, {"measurement": "protein levels of other CDK family members", "setting": "[9]", "result": "barely affected the protein levels"}, {"measurement": "CDK7 abundance (proteomics)", "setting": "[10]", "result": "significantly downregulated"}, {"measurement": "Cyclin H abundance (proteomics)", "setting": "[10]", "result": "significantly downregulated"}, {"measurement": "number of significantly changed proteins", "setting": "[10]; 6538 proteins identified, 1.75-fold cutoff, p-value < 0.001, vs DMSO", "result": "only three significantly changed proteins were identified"}, {"measurement": "MAT1 protein level", "setting": "[11]", "result": "dose-dependent downregulation"}, {"measurement": "LONRF2 degradation", "setting": "[12]", "result": "did not observed LONRF2 degradation"}, {"measurement": "antiproliferative effect (in words)", "setting": "[7]", "result": "efficacies comparable to its parental compound YKL-5–167"}, {"measurement": "concentration at 6 h", "setting": "[13]; male, CD1, mouse, plasma, ip, 10 mg/kg", "result": 1490, "unit": "nM"}, {"measurement": "clearance", "setting": "[13]; mice, IV 3 mg/kg and IP 10 mg/kg", "result": "low clearance"}, {"measurement": "maximum plasma concentration", "setting": "[13]; mice, single IP injection, 10 mg/kg", "result": 3.39, "unit": "µM"}, {"measurement": "clinical signs", "setting": "[14]; during the PK study", "result": "no clinical signs were observed"}, {"measurement": "tolerability", "setting": "[14]; single dose IV 3 mg/kg or IP 10 mg/kg", "result": "well tolerated"}]}]}
